Source: ChEMBL document CHEMBL1629614, “Inhibition of methionyl-tRNA synthetase by REP8839 and effects of resistance mutations on enzyme activity” (Antimicrob Agents Chemother, 2009)
Residue numbers refer to the chain shown, from its start. Names and notes keep the numbering of the source.

Legend:
[1] = compound: C=C(F)c1sc(CNCCCNc2cc(=O)c3ccccc3[nH]2)c(C)c1Br; test: Activity of Haemophilus influenzae MetRS by ATP:PPi exchange assay in presence of methionine
[2] = compound: C=C(F)c1sc(CNCCCNc2cc(=O)c3ccccc3[nH]2)c(C)c1Br; test: Activity of Haemophilus influenzae MetRS by ATP:PPi exchange assay in presence of ATP
[3] = compound: C=C(F)c1sc(CNCCCNc2cc(=O)c3ccccc3[nH]2)c(C)c1Br; test: Activity of Staphylococcus aureus MetRS L213W mutant by ATP:PPi exchange assay in presence of ATP
Outline: (§1)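 Purified S. aureus MetRS (wild type or mutant; E. coli-expressed, ammonium sulfate cut, anion exchange) at 30 nM. ATP:PPi exchange at 30°C in 100 mM Tris-HCl pH 8.0, 5–10 mM Mg acetate, 80 mM KCl, 2.5 mM DTT, [32P]PPi plus cold PPi equal to ATP. Quenched with EDTA over 1–10 min, PEI-cellulose TLC, phosphorimager. Initial velocities versus varied ATP or methionine fit to Michaelis-Menten.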

[4] = compound: C=C(F)c1sc(CNCCCNc2cc(=O)c3ccccc3[nH]2)c(C)c1Br; test: Ratio of Kcat to Km for Staphylococcus aureus MetRS L213W mutant in presence of tRNA
Outline: (§2)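 Purified recombinant S. aureus MetRS was assayed by tRNA aminoacylation at 30°C for 1 to 7.5 min to obtain initial rates. Buffer was Tris pH 8.0 with Mg acetate, 2.5 mM ATP, KCl, DTT, BSA, [3H]methionine and crude E. coli tRNA. Reactions were EDTA-stopped, and charged tRNA was read by scintillation proximity with polylysine beads at pH 2.0.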

[5] = compound: C=C(F)c1sc(CNCCCNc2cc(=O)c3ccccc3[nH]2)c(C)c1Br; test: Activity of Staphylococcus aureus MetRS L213W mutant by ATP:PPi exchange assay in presence of methionine; outline: as §1
[6] = compound: C=C(F)c1sc(CNCCCNc2cc(=O)c3ccccc3[nH]2)c(C)c1Br; test: Ratio of Kcat to Km for Staphylococcus aureus MetRS L213W mutant in presence of methionine
Outline: (§3)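 Purified recombinant S. aureus MetRS (30 nM) was assayed by ATP:PPi exchange at 30°C in Tris pH 8.0 with Mg acetate, KCl and DTT. [32P]PPi was matched to ATP, and ATP or methionine was varied. Time points from 1 to 10 min were quenched with EDTA, separated by PEI-cellulose TLC and read by phosphorimager. Initial rates were fitted to Michaelis-Menten.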

[7] = compound: C=C(F)c1sc(CNCCCNc2cc(=O)c3ccccc3[nH]2)c(C)c1Br; test: Ratio of Kcat to Km for Staphylococcus aureus MetRS L213W mutant in presence of ATP; outline: as §3
[8] = compound: C=C(F)c1sc(CNCCCNc2cc(=O)c3ccccc3[nH]2)c(C)c1Br; test: Activity of streptococcus aureus MetRS L213W mutant by scintillation proximity assay in presence of tRNA; details: Staphylococcus aureus
[9] = compound: C=C(F)c1sc(CNCCCNc2cc(=O)c3ccccc3[nH]2)c(C)c1Br; test: Ratio of Kcat to Km for Staphylococcus aureus MetRS I57N V242F mutant in presence of methionine; outline: as §3
[10] = compound: C=C(F)c1sc(CNCCCNc2cc(=O)c3ccccc3[nH]2)c(C)c1Br; test: Activity of Staphylococcus aureus MetRS I57N, V242F mutant by ATP:PPi exchange assay in presence of methionine; outline: as §1
[11] = compound: C=C(F)c1sc(CNCCCNc2cc(=O)c3ccccc3[nH]2)c(C)c1Br; test: Activity of Staphylococcus aureus MetRS I57N, V242F mutant by ATP:PPi exchange assay in presence of ATP; outline: as §1
[12] = compound: C=C(F)c1sc(CNCCCNc2cc(=O)c3ccccc3[nH]2)c(C)c1Br; test: Ratio of Kcat to Km for Staphylococcus aureus MetRS I57N V242F mutant in presence of tRNA; outline: as §2
[13] = compound: C=C(F)c1sc(CNCCCNc2cc(=O)c3ccccc3[nH]2)c(C)c1Br; test: Activity of streptococcus aureus MetRS I57N, V242F mutant by scintillation proximity assay in presence of tRNA; details: Staphylococcus aureus
[14] = compound: C=C(F)c1sc(CNCCCNc2cc(=O)c3ccccc3[nH]2)c(C)c1Br; test: Ratio of Kcat to Km for Staphylococcus aureus MetRS I57N V242F mutant in presence of ATP; outline: as §3
[15] = compound: C=C(F)c1sc(CNCCCNc2cc(=O)c3ccccc3[nH]2)c(C)c1Br; test: Ratio of Kcat to Km for Staphylococcus aureus MetRS G54S mutant in presence of methionine; outline: as §3
[16] = compound: C=C(F)c1sc(CNCCCNc2cc(=O)c3ccccc3[nH]2)c(C)c1Br; test: Ratio of Kcat to Km for Staphylococcus aureus MetRS G54S mutant in presence of tRNA; outline: as §2
[17] = compound: C=C(F)c1sc(CNCCCNc2cc(=O)c3ccccc3[nH]2)c(C)c1Br; test: Activity of streptococcus aureus MetRS G54S mutant by scintillation proximity assay in presence of tRNA; details: Staphylococcus aureus
[18] = compound: C=C(F)c1sc(CNCCCNc2cc(=O)c3ccccc3[nH]2)c(C)c1Br; test: Ratio of Kcat to Km for Staphylococcus aureus MetRS G54S mutant in presence of ATP; outline: as §3
[19] = compound: C=C(F)c1sc(CNCCCNc2cc(=O)c3ccccc3[nH]2)c(C)c1Br; test: Activity of Staphylococcus aureus MetRS G54S mutant by ATP:PPi exchange assay in presence of methionine; outline: as §1
[20] = compound: C=C(F)c1sc(CNCCCNc2cc(=O)c3ccccc3[nH]2)c(C)c1Br; test: Activity of Staphylococcus aureus MetRS G54S mutant by ATP:PPi exchange assay in presence of ATP; outline: as §1

B1: Methionine--tRNA ligase (Haemophilus influenzae (strain ATCC 51907 / DSM 11121 / KW20 / Rd)), P43828 (protein)
chain: MTTQPRKILVTCALPYANGAIHLGHMLEHIQADIWVRFQRMRGNKIHFVCADDAHGTPIMLNADKLGITPEELIAKAKADHIRDFAGFNISFDNYHSTHSEENKQLTAEIYNKLKANGFIKSKVISQLFDPEKNMFLPDRFVKGTCPKCKAEDQYGDNCEVCASTYSPMDLINPRSAVSGTTPIVKESEHFFFDLPAFEGMLKEWTRSGSLQSEIANKMQEWFESDLQQWDISRDAPYFGFEIPGAKDKFFYVWLDAPIGYMASFKNLCNREGIDFNEFWAEGSDAELYHFIGKDIVYFHSLFWPAMLEGSGYRKPTNVFAHGYVTVDGAKMSKSRGTFIQASTYLNHIDPECLRYYYAAKLNDRIEDLDFNLEDFVQRVNTDIVNKLVNLASRNAGFIAKRFEGKLADKLEDKSLFAEFTAQAEQIAAYYESREYNKTIREIMALTDKANKYIDEKAPWVIAKEEGKEAELQAVCSMGIELFRVLMSYLKPVLPKLAERAETFLQAELRWDNIHQPLLGHTLAPFKALFSRLEKKQIDAVVEETKALFAAANKAAEKTEAKPTALSAVEPIAETITIDDFAKLDMRVAKVLKCEAVPESNKLLRFELDLGDHTRQVFSGIKAAYNKPEELEGRFVIMVANLAPRKMKFGVSEGMILSAGTGGSDLFLLSADSGVTAGMQVK
With B1 the Km [1] was 250 µM and the Km [2] was 1200 µM.

B2: Methionine--tRNA ligase (Staphylococcus aureus subsp. aureus MW2), Q8NY00 L213W (protein)
chain: MAKETFYITTPIYYPSGNLHIGHAYSTVAGDVIARYKRMQGYDVRYLTGTDEHGQKIQEKAQKAGKTEIEYLDEMIAGIKQLWAKLEISNDDFIRTTEERHKHVVEQVFERLLKQGDIYLGEYEGWYSVPDETYYTESQLVDPQYENGKIIGGKSPDSGHEVELVKEESYFFNISKYTDRLLEFYDQNPDFIQPPSRKNEMINNFIKPGLADWAVSRTSFNWGVHVPSNPKHVVYVWIDALVNYISALGYLSDDESLFNKYWPADIHLMAKEIVRFHSIIWPILLMALDLPLPKKVFAHGWILMKDGKMSKSKGNVVDPNILIDRYGLDATRYYLMRELPFGSDGVFTPEAFVERTNFDLANDLGNLVNRTISMVNKYFDGELPAYQGPLHELDEEMEAMALETVKSYTESMESLQFSVALSTVWKFISRTNKYIDETTPWVLAKDDSQKDMLGNVMAHLVENIRYAAVLLRPFLTHAPKEIFEQLNINNPQFMEFSSLEQYGVLTESIMVTGQPKPIFPRLDSEAEIAYIKESMQPPATEEEKEEIPSKPQIDIKDFDKVEIKAATIINAEHVKKSDKLLKIQVDLDSEQRQIVSGIAKFYTPDDIIGKKVAVVTNLKPAKLMGQKSEGMILSAEKDGVLTLVSLPSAIPNGAVIK
B2 gave a Km [3] of 595 µM, a kcat/Km [4] of 320000 M⁻¹ s⁻¹ and a Km [5] of 100 µM. It also gave a kcat [5] of 10 s⁻¹, a kcat/Km [6] of 100000 M⁻¹ s⁻¹ and a kcat/Km [7] of 17000 M⁻¹ s⁻¹. For the same protein, the Km [8] was 1.7 µM and the kcat [8] was 0.54 s⁻¹.

B3: Methionine--tRNA ligase (Staphylococcus aureus subsp. aureus MW2), Q8NY00 I57N,V242F (protein)
chain: B2 chain with I57N, W213L, V242F
B3 gave a kcat/Km [9] of 700000 M⁻¹ s⁻¹, a Km [10] of 20 µM and a kcat [10] of 14 s⁻¹. For the same protein, the Km [11] was 810 µM, the kcat/Km [12] was 12000 M⁻¹ s⁻¹ and the Km [13] was 10 µM. The kcat [13] was 0.124 s⁻¹ and the kcat/Km [14] was 17000 M⁻¹ s⁻¹.

B4: Methionine--tRNA ligase (Staphylococcus aureus subsp. aureus MW2), Q8NY00 G54S (protein)
chain: B2 chain with G54S, W213L
B4 showed a kcat/Km [15] of 70000 M⁻¹ s⁻¹, a kcat/Km [16] of 33000 M⁻¹ s⁻¹ and a Km [17] of 0.27 µM. It also gave a kcat [17] of 0.009 s⁻¹, a kcat/Km [18] of 10000 M⁻¹ s⁻¹ and a Km [19] of 75 µM. It also gave a kcat [19] of 5 s⁻¹ and a Km [20] of 500 µM.
